The source of these data is ChEMBL document CHEMBL4257503, “N-Acetyl-3-aminopyrazoles block the non-canonical NF-kB cascade by selectively inhibiting NIK” (Medchemcomm, 2018).

As a reminder, the IC50 is the midpoint of a concentration-inhibition curve. In general, inhibition refers to the percentage by which the read-out fell short of the control. Low values mean a weak effect, high ones a strong effect.

The target of data set [1] is T1, Inhibitor of nuclear factor kappa-B kinase subunit beta (Homo sapiens, UniProt O14920).
T1 sequence (O14920 whole entry): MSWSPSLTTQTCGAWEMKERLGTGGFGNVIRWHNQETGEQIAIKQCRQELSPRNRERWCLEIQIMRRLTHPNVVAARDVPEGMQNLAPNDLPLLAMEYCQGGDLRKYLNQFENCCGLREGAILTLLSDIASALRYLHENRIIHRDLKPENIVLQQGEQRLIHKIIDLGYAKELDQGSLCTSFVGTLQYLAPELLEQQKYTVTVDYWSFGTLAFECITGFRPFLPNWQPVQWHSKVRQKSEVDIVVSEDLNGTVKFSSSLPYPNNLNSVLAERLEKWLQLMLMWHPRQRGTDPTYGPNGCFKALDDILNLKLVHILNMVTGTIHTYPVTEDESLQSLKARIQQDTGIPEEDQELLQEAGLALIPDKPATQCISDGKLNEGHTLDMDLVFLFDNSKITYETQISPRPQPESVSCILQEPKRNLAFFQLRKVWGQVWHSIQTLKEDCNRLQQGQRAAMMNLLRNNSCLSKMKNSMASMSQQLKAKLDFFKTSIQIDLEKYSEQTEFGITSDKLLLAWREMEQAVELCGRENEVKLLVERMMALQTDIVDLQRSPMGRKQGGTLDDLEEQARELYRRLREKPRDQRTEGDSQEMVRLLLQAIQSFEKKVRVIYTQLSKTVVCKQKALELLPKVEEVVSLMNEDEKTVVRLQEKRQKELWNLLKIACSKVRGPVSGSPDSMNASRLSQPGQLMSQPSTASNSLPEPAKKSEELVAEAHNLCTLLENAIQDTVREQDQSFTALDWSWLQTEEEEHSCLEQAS
Nature of the data set: Inhibition of recombinant human full-length N-terminal GST-fused/His6-tagged IKKbeta (M1 to S756 residues) expressed in Sf9 insect cells using ERLLDDRHDSGLDSMKDEE peptide as substrate measured after 60 mins by ADP-Glo kinase assay. A general note: ADP-Glo turns the ADP formed in a reaction into a luminescent signal.

The target in data set [2] is T2, Inhibitor of nuclear factor kappa-B kinase subunit epsilon (Homo sapiens, UniProt Q14164).
T2 sequence (Q14164 whole entry): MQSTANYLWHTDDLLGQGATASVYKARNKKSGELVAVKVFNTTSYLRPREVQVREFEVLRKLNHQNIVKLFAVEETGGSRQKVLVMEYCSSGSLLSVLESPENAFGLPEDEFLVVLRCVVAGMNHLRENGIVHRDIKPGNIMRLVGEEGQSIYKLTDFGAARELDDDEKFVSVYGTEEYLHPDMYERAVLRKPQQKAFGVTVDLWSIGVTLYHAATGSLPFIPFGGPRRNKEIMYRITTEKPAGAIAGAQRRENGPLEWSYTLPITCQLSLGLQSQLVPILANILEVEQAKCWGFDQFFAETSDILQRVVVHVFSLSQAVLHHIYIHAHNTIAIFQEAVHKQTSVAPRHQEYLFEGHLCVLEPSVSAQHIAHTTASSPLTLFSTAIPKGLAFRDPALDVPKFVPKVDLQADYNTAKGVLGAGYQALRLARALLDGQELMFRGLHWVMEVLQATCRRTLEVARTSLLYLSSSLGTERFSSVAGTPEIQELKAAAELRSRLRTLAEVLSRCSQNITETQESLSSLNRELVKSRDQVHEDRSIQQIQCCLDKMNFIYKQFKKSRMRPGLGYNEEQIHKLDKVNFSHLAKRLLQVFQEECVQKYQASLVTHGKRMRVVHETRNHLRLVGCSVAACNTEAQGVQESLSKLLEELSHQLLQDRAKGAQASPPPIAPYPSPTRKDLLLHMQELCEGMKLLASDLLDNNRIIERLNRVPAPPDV
Nature of the data set: Inhibition of recombinant human full-length N-terminal GST-fused/His6-tagged IKKepsilon (M1 to V716 residues) expressed in Sf9 insect cells using ERLLDDRHDSGLDSMKDEE peptide as substrate measured after 60 mins by ADP-Glo kinase assay.

Data set [3] concerns the target T3, Mitogen-activated protein kinase kinase kinase 14 (Homo sapiens, UniProt Q99558). Nature of the data set: Inhibition of recombinant human full-length N-terminal GST-fused/His6-tagged NIK (M1 to P947 residues) expressed in Sf9 insect cells using AKDVDQGSLCTSFVGTLQY peptide as substrate measured after 60 mins by ADP-Glo kinase assay.
Target sequence in this assay (Q99558 whole entry, the tested form may be a part): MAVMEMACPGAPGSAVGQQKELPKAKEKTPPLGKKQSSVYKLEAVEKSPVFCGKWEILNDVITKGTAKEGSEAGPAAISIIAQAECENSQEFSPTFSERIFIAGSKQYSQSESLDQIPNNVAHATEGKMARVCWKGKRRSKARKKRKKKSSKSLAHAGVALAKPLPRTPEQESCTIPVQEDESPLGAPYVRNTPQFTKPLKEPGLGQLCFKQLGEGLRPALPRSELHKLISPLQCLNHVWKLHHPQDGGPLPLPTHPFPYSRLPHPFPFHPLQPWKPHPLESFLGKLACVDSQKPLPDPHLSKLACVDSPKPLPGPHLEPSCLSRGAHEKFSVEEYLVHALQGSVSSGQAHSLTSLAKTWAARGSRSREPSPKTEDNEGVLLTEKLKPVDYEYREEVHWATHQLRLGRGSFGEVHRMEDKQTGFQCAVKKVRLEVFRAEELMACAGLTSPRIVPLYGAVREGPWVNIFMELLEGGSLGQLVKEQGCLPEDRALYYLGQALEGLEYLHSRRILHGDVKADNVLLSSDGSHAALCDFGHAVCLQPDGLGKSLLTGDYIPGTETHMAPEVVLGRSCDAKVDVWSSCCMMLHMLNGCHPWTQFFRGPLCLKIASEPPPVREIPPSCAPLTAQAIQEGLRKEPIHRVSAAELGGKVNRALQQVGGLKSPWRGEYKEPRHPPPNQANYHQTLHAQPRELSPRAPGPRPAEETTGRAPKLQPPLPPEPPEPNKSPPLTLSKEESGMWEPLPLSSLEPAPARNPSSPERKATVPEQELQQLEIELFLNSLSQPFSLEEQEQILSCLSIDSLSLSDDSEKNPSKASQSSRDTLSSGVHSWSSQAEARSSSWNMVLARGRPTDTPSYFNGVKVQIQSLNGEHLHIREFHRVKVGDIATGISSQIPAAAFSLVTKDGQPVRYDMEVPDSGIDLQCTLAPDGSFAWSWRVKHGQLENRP
Data set [4] concerns the target T4, Inhibitor of nuclear factor kappa-B kinase subunit alpha (Homo sapiens, UniProt O15111).
T4 sequence (O15111 whole entry): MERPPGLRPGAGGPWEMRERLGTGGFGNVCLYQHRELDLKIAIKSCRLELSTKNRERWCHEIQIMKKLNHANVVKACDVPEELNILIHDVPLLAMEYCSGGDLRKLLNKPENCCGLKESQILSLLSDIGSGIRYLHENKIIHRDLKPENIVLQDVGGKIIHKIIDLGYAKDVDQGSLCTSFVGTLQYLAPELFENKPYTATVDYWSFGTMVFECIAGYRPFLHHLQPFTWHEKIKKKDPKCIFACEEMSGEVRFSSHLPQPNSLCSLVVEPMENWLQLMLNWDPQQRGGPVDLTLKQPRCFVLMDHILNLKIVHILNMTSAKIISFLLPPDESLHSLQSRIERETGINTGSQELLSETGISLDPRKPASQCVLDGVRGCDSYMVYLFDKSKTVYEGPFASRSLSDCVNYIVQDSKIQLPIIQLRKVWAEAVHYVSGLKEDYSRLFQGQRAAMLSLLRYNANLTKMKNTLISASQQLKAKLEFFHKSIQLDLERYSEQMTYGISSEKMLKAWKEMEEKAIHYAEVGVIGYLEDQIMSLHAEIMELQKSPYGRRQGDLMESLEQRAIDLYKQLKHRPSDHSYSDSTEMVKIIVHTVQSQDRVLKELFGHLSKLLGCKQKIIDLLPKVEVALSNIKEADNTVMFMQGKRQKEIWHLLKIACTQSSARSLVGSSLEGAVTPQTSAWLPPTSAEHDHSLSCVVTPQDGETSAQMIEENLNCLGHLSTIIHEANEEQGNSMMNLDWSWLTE
Nature of the data set: Inhibition of recombinant full length human His-tagged IKKalpha expressed in baculovirus expression system using ERLLDDRHDSGLDSMKDEE peptide as substrate measured after 60 mins by ADP-Glo kinase assay. In a few lines: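 Recombinant human IKKα, peptide substrate 100 µM, enzyme 8 ng/µL, ATP 1 µM in Tris-HCl pH 7.5 buffer with MgCl2, MnCl2, DTT, Na3VO4, BSA; 25°C, 60 min; ADP-Glo luminescence. Ten concentrations 0.005–100 µM; IC50 by nonlinear regression; means ± SD of three independent experiments.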

The target in data set [5] is T3, Mitogen-activated protein kinase kinase kinase 14. Nature of the data set: Inhibition of NIK-induced NFkappaB activation in human EJM cells at 100 uM after 6 hrs by dual luciferase reporter gene assay relative to control. It counts as cell-based. In a few lines: (§1)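 Cells were nucleofected with the pGL4.32 NF-κB-RE firefly luciferase and pGL4.74 TK-Renilla plasmids (3 µg, 10:1 ratio) and cultured for 24 h at 37 °C. Compound (10, 25, 50 or 100 µM) was then added for 6 h. Firefly luminescence was normalised to Renilla from the same sample and expressed as % of vehicle control. Means ± SD of three independent experiments.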
In general terms: Reporter assays use an easily measured gene product as a stand-in for the process of interest.
Target sequence in this assay (Q99558 whole entry, looked up, the tested form may be a part): as the sequence (Q99558 whole entry, the tested form may be a part) above

The subject of data set [6] is MDA-MB-231. Nature of the data set: Inhibition of NFkappaB activation in human MDA-MB-231 cells at 50 uM after 6 hrs by dual luciferase reporter gene assay relative to control. It counts as cell-based. In a few lines: as §1
The species named for data set [7] is Homo sapiens. Nature of the data set: Inhibition of NFkappaB activation in human SKBR3 cells at 50 uM after 6 hrs by dual luciferase reporter gene assay relative to control. It counts as cell-based. In a few lines:
as §1

A short description of data set [8]: Cytotoxicity against human MDA-MB-231 cells assessed as cell viability at 50 uM after 6 hrs by CellTiter Glo luminescent assay relative to control. The conditions noted are these: read-out: Activity. It counts as cell-based. The method, boiled down:
(§2)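 Cells seeded at 5 x 10^3 per well and exposed for 6 h to the compound (10, 25, 50 or 100 µM) or to DMSO vehicle. Viability was read as intracellular ATP by CellTiter Glo luminescence.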
In general terms: Cellular ATP, detected with luciferase, serves as a proxy for viable cell number.

Data set [9] is described as follows: Cytotoxicity against human EJM cells assessed as cell viability at 100 uM after 6 hrs by CellTiter Glo luminescent assay relative to control. It counts as cell-based. The following applies: read-out: Activity. In a few lines: as §2
Data set [10] in a line: Cytotoxicity against human SKBR3 cells assessed as cell viability at 50 uM after 6 hrs by CellTiter Glo luminescent assay relative to control. The data set is classed as cell-based, SK-BR-3. The following applies: read-out: Activity. The method, boiled down:
as §2

For data set [11], the system named is MDA-MB-231. Nature of the data set: Inhibition of NFkappaB activation in human MDA-MB-231 cells at 1 uM after 6 hrs by dual luciferase reporter gene assay relative to control. The data set is classed as cell-based.
The species entered for data set [12] is Homo sapiens. Nature of the data set: Inhibition of NFkappaB activation in human SKBR3 cells at 1 uM after 6 hrs by dual luciferase reporter gene assay relative to control. The data set is classed as cell-based.
Data set [13] can be described thus: Cytotoxicity against human MDA-MB-231 cells assessed as cell viability at 1 uM after 6 hrs by CellTiter Glo luminescent assay relative to control. The following applies: read-out: Activity. The data set is classed as cell-based.
Data set [14] can be described thus: Cytotoxicity against human EJM cells assessed as cell viability at 1 uM after 6 hrs by CellTiter Glo luminescent assay relative to control. It counts as cell-based. The conditions noted are these: read-out: Activity.
A short description of data set [15]: Cytotoxicity against human SKBR3 cells assessed as cell viability at 1 uM after 6 hrs by CellTiter Glo luminescent assay relative to control. The data set is classed as cell-based, SK-BR-3. The conditions noted are these: read-out: Activity.
Data set [16] has as its target T3, Mitogen-activated protein kinase kinase kinase 14. Nature of the data set: Inhibition of NIK-induced NFkappaB activation in human EJM cells at 20 uM after 6 hrs by dual luciferase reporter gene assay relative to control. The data set is classed as cell-based.
Target sequence in this assay (Q99558 whole entry, looked up, the tested form may be a part): as the sequence (Q99558 whole entry, the tested form may be a part) above
Data set [17] can be described thus: Cytotoxicity against human EJM cells assessed as cell viability at 20 uM after 6 hrs by CellTiter Glo luminescent assay relative to control. It counts as cell-based. The following applies: read-out: Activity.

Consider `Cc1nn(C(=O)C2CC2)c(N)c1-c1ccc(Cl)c(Cl)c1`, for which the half-maximal inhibitory concentration (IC50) in data set [1] was > 100 µM; in data set [2], > 100 µM; in data set [3], 24.3 µM; in data set [4] it was > 100 µM. The inhibition in data set [5] was 68.9%; in the data set with MDA-MB-231 [6], 5.8%; in the data set filed under Homo sapiens [7], 3.66%. Also, the viability at 6 h, 50 µM in data set [8] and in data set [10] was ≥ 80% each time. Further, the viability at 6 h, 100 µM in data set [9] is ≥ 80%.
For `COCCOc1cnc(N)nc1-c1c[nH]c2ccc(C#CC(C)(C)O)cc12`, the IC50 in [1] was > 100 µM; in data set [2] it was > 100 µM; in [3], 0.07 µM; in [4], > 100 µM. The inhibition came to 7.1% in the data set on MDA-MB-231 [11] and 2.3% in the data set listed under Homo sapiens [12]. Moreover, the viability at 6 h, 1 µM in data set [13], in [14] and in data set [15] was ≥ 80% throughout.
As to `O=C(Nc1cc(Cl)c2c(c1)[nH]c1cnccc12)c1cccnc1`, the half-maximal inhibitory concentration (IC50) in [1] was 0.09 µM; in data set [2], > 100 µM; in data set [3] it was > 100 µM; in [4], > 100 µM. For the same compound, the inhibition in [16] was found to be 89.3%; in the data set on MDA-MB-231 [6] it was 87.9%; in the data set filed under Homo sapiens [7], 3.6%. Besides, the viability at 6 h, 50 µM in data set [8] and in [10] was ≥ 80% throughout. The viability at 6 h, 20 µM in data set [17] is ≥ 80%.
